In ChEMBL document CHEMBL1275468, “Plasmid-mediated qnrB2 and carbapenemase gene bla(KPC-2) carried on the same plasmid in carbapenem-resistant ciprofloxacin-susceptible Enterobacter cloacae isolates” (2008):

Legend:
Format in all cases: functional
Enterobacter cloacae [1] = experiment: Antimicrobial activity against Enterobacter cloacae isolate 656 containing PFGE genetic clone A expressing beta-lactamase KPC-2 and SHV-12 gene by Etest in presence of beta-lactamase inhibitor Tazobactam
Outline: (§1)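 Clinical carbapenem-resistant, blaKPC-2-carrying E. cloacae isolates; MIC read by Etest. Clonal relatedness typed by PFGE after SpeI (20 U) digestion of genomic DNA on a CHEF-DR III system. qnr genes, and aac(6′)-Ib-cr by PCR with BtsCI digestion, detected from cell-lysate templates.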

Enterobacter cloacae [2] = experiment: Antimicrobial activity against Enterobacter cloacae isolate 649 containing PFGE genetic clone B expressing qnrB2 and beta-lactamase KPC-2 and SHV-12 gene by Etest in presence of beta-lactamase inhibitor Tazobactam; outline: as §1
Enterobacter cloacae [3] = experiment: Antimicrobial activity against Enterobacter cloacae isolate 658 containing PFGE genetic clone B expressing qnrB2 and beta-lactamase KPC-2 and SHV-12 gene by Etest in presence of beta-lactamase inhibitor Tazobactam; outline: as §1
Enterobacter cloacae [4] = experiment: Antimicrobial activity against Enterobacter cloacae isolate 781 containing PFGE genetic clone B expressing qnrB2 and beta-lactamase KPC-2 and SHV-12 gene by Etest in presence of beta-lactamase inhibitor Tazobactam; outline: as §1
Enterobacter cloacae [5] = experiment: Antimicrobial activity against Enterobacter cloacae isolate 837 containing PFGE genetic clone B expressing qnrB2 and beta-lactamase KPC-2 and SHV-12 gene by Etest in presence of beta-lactamase inhibitor Tazobactam; outline: as §1
Enterobacter cloacae [6] = experiment: Antimicrobial activity against Enterobacter cloacae isolate 4469 containing PFGE genetic clone C expressing qnrB2 and beta-lactamase KPC-2 and SHV-12 gene by Etest in presence of beta-lactamase inhibitor Tazobactam
Escherichia coli [7] = experiment: Antimicrobial activity against Escherichia coli T-622 harboring expressing qnrB2 and beta-lactamase KPC-2 and SHV-12 gene by Etest in presence of beta-lactamase inhibitor Tazobactam
Escherichia coli [8] = experiment: Antimicrobial activity against Escherichia coli T-625 harboring expressing qnrB2 and beta-lactamase KPC-2 and SHV-12 gene by Etest in presence of beta-lactamase inhibitor Tazobactam
Escherichia coli [9] = experiment: Antimicrobial activity against Escherichia coli T-781 harboring expressing qnrB2 and beta-lactamase KPC-2 and SHV-12 gene by Etest in presence of beta-lactamase inhibitor Tazobactam
Escherichia coli [10] = experiment: Antimicrobial activity against Escherichia coli GeneHogs by Etest in presence of beta-lactamase inhibitor Tazobactam
Outline: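 Recipient is E. coli GeneHogs (recA1), electroporated with plasmid DNA from clinical isolates. Transformants were selected on LB agar with 100 μg/ml ampicillin and PCR-screened for blaKPC, blaSHV and qnr genes. MIC read by Etest.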

Enterobacter cloacae [11] = experiment: Antimicrobial activity against Enterobacter cloacae isolate 1 containing PFGE genetic clone A expressing qnrB2 and beta-lactamase KPC-2 and SHV-12 gene by Etest
Enterobacter cloacae [12] = experiment: Antimicrobial activity against Enterobacter cloacae isolate 18 containing PFGE genetic clone A expressing qnrB2 and beta-lactamase KPC-2 and SHV-12 gene by Etest
Enterobacter cloacae [13] = experiment: Antimicrobial activity against Enterobacter cloacae isolate 140 containing PFGE genetic clone A expressing beta-lactamase KPC-2 and SHV-12 gene by Etest
Enterobacter cloacae [14] = experiment: Antimicrobial activity against Enterobacter cloacae isolate 151 containing PFGE genetic clone A expressing qnrB2 and beta-lactamase KPC-2 gene by Etest
Enterobacter cloacae [15] = experiment: Antimicrobial activity against Enterobacter cloacae isolate 185 containing PFGE genetic clone A expressing qnrB2 aac(6')-Ib-cr and beta-lactamase KPC-2 and SHV-12 gene by Etest
Enterobacter cloacae [16] = experiment: Antimicrobial activity against Enterobacter cloacae isolate 293 containing PFGE genetic clone A expressing qnrB2 and beta-lactamase KPC-2 and SHV-12 gene by Etest
Enterobacter cloacae [17] = experiment: Antimicrobial activity against Enterobacter cloacae isolate 533 containing PFGE genetic clone A expressing qnrB2 and beta-lactamase KPC-2 and SHV-12 gene by Etest
Enterobacter cloacae [18] = experiment: Antimicrobial activity against Enterobacter cloacae isolate 622 containing PFGE genetic clone A expressing qnrB2 and beta-lactamase KPC-2 and SHV-12 gene by Etest
Enterobacter cloacae [19] = experiment: Antimicrobial activity against Enterobacter cloacae isolate 625 containing PFGE genetic clone A expressing qnrB2 and beta-lactamase KPC-2 and SHV-12 gene by Etest
Enterobacter cloacae [20] = experiment: Antimicrobial activity against Enterobacter cloacae isolate 656 containing PFGE genetic clone A expressing beta-lactamase KPC-2 and SHV-12 gene by Etest
Enterobacter cloacae [21] = experiment: Antimicrobial activity against Enterobacter cloacae isolate 649 containing PFGE genetic clone B expressing qnrB2 and beta-lactamase KPC-2 and SHV-12 gene by Etest
Enterobacter cloacae [22] = experiment: Antimicrobial activity against Enterobacter cloacae isolate 658 containing PFGE genetic clone B expressing qnrB2 and beta-lactamase KPC-2 and SHV-12 gene by Etest
Enterobacter cloacae [23] = experiment: Antimicrobial activity against Enterobacter cloacae isolate 781 containing PFGE genetic clone B expressing qnrB2 and beta-lactamase KPC-2 and SHV-12 gene by Etest
Enterobacter cloacae [24] = experiment: Antimicrobial activity against Enterobacter cloacae isolate 837 containing PFGE genetic clone B expressing qnrB2 and beta-lactamase KPC-2 and SHV-12 gene by Etest
Enterobacter cloacae [25] = experiment: Antimicrobial activity against Enterobacter cloacae isolate 4469 containing PFGE genetic clone C expressing qnrB2 and beta-lactamase KPC-2 and SHV-12 gene by Etest
Escherichia coli [26] = experiment: Antimicrobial activity against Escherichia coli T-622 harboring expressing qnrB2 and beta-lactamase KPC-2 and SHV-12 gene by Etest
Outline: (§2)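 MIC read by Etest. Strains are E. coli GeneHogs (recA1) transformants. Plasmid DNA from clinical E. cloacae isolates was introduced by electroporation. Transformants were selected on LB agar with 100 μg/ml ampicillin, then PCR-screened for blaKPC, blaSHV and qnr genes.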

Escherichia coli [27] = experiment: Antimicrobial activity against Escherichia coli T-625 harboring expressing qnrB2 and beta-lactamase KPC-2 and SHV-12 gene by Etest; outline: as §2
Escherichia coli [28] = experiment: Antimicrobial activity against Escherichia coli T-781 harboring expressing qnrB2 and beta-lactamase KPC-2 and SHV-12 gene by Etest; outline: as §2
Escherichia coli [29] = experiment: Antimicrobial activity against Escherichia coli GeneHogs by Etest
Outline: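 MIC read by Etest on the plasmid-free electroporation recipient, E. coli GeneHogs (recA1 mutant).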

Enterobacter cloacae [30] = experiment: Antimicrobial activity against Enterobacter cloacae isolate 1 containing PFGE genetic clone A expressing qnrB2 and beta-lactamase KPC-2 and SHV-12 gene by Etest in presence of beta-lactamase inhibitor Tazobactam; outline: as §1
Enterobacter cloacae [31] = experiment: Antimicrobial activity against Enterobacter cloacae isolate 18 containing PFGE genetic clone A expressing qnrB2 and beta-lactamase KPC-2 and SHV-12 gene by Etest in presence of beta-lactamase inhibitor Tazobactam; outline: as §1
Enterobacter cloacae [32] = experiment: Antimicrobial activity against Enterobacter cloacae isolate 140 containing PFGE genetic clone A expressing beta-lactamase KPC-2 and SHV-12 gene by Etest in presence of beta-lactamase inhibitor Tazobactam; outline: as §1
Enterobacter cloacae [33] = experiment: Antimicrobial activity against Enterobacter cloacae isolate 151 containing PFGE genetic clone A expressing qnrB2 and beta-lactamase KPC-2 gene by Etest in presence of beta-lactamase inhibitor Tazobactam; outline: as §1
Enterobacter cloacae [34] = experiment: Antimicrobial activity against Enterobacter cloacae isolate 185 containing PFGE genetic clone A expressing qnrB2 aac(6')-Ib-cr and beta-lactamase KPC-2 and SHV-12 gene by Etest in presence of beta-lactamase inhibitor Tazobactam; outline: as §1
Enterobacter cloacae [35] = experiment: Antimicrobial activity against Enterobacter cloacae isolate 293 containing PFGE genetic clone A expressing qnrB2 and beta-lactamase KPC-2 and SHV-12 gene by Etest in presence of beta-lactamase inhibitor Tazobactam; outline: as §1
Enterobacter cloacae [36] = experiment: Antimicrobial activity against Enterobacter cloacae isolate 533 containing PFGE genetic clone A expressing qnrB2 and beta-lactamase KPC-2 and SHV-12 gene by Etest in presence of beta-lactamase inhibitor Tazobactam; outline: as §1
Enterobacter cloacae [37] = experiment: Antimicrobial activity against Enterobacter cloacae isolate 622 containing PFGE genetic clone A expressing qnrB2 and beta-lactamase KPC-2 and SHV-12 gene by Etest in presence of beta-lactamase inhibitor Tazobactam; outline: as §1
Enterobacter cloacae [38] = experiment: Antimicrobial activity against Enterobacter cloacae isolate 625 containing PFGE genetic clone A expressing qnrB2 and beta-lactamase KPC-2 and SHV-12 gene by Etest in presence of beta-lactamase inhibitor Tazobactam; outline: as §1

**Q.** Which results are given for `CCN1CCN(C(=O)N[C@@H](C(=O)N[C@@H]2C(=O)N3[C@@H]2SC(C)(C)[C@@H]3C(=O)O)c2ccccc2)C(=O)C1=O` [PIPERACILLIN]?
**A.** MIC (Enterobacter cloacae [1]): ≥ 128 µg/mL; MIC (Enterobacter cloacae [2]): ≥ 128 µg/mL; MIC (Enterobacter cloacae [3]): ≥ 128 µg/mL; MIC (Enterobacter cloacae [4]): ≥ 128 µg/mL; MIC (Enterobacter cloacae [5]): ≥ 128 µg/mL; MIC (Enterobacter cloacae [6]): 64 µg/mL; MIC (Escherichia coli [7]): 64 µg/mL; MIC (Escherichia coli [8]): ≥ 128 µg/mL; MIC (Escherichia coli [9]): 64 µg/mL; MIC (Escherichia coli [10]): ≤ 4 µg/mL; MIC (Enterobacter cloacae [11]): ≥ 128 µg/mL; MIC (Enterobacter cloacae [12]): ≥ 128 µg/mL; MIC (Enterobacter cloacae [13]): ≥ 128 µg/mL; MIC (Enterobacter cloacae [14]): ≥ 128 µg/mL; MIC (Enterobacter cloacae [15]): ≥ 128 µg/mL; MIC (Enterobacter cloacae [16]): ≥ 128 µg/mL; MIC (Enterobacter cloacae [17]): ≥ 128 µg/mL; MIC (Enterobacter cloacae [18]): ≥ 128 µg/mL; MIC (Enterobacter cloacae [19]): ≥ 128 µg/mL; MIC (Enterobacter cloacae [20]): ≥ 128 µg/mL; MIC (Enterobacter cloacae [21]): ≥ 128 µg/mL; MIC (Enterobacter cloacae [22]): ≥ 128 µg/mL; MIC (Enterobacter cloacae [23]): ≥ 128 µg/mL; MIC (Enterobacter cloacae [24]): ≥ 128 µg/mL; MIC (Enterobacter cloacae [25]): ≥ 128 µg/mL; MIC (Escherichia coli [26]): ≥ 128 µg/mL; MIC (Escherichia coli [27]): ≥ 128 µg/mL; MIC (Escherichia coli [28]): ≥ 128 µg/mL; MIC (Escherichia coli [29]): ≤ 4 µg/mL; MIC (Enterobacter cloacae [30]): ≥ 128 µg/mL; MIC (Enterobacter cloacae [31]): ≥ 128 µg/mL; MIC (Enterobacter cloacae [32]): ≥ 128 µg/mL; MIC (Enterobacter cloacae [33]): ≥ 128 µg/mL; MIC (Enterobacter cloacae [34]): ≥ 128 µg/mL; MIC (Enterobacter cloacae [35]): ≥ 128 µg/mL; MIC (Enterobacter cloacae [36]): ≥ 128 µg/mL; MIC (Enterobacter cloacae [37]): ≥ 128 µg/mL; MIC (Enterobacter cloacae [38]): ≥ 128 µg/mL
